Values joined by “and” are separate entries in the source; they are usually repeats but may differ in a detail not shown here. Identical values can stand only once.
Legend:
U2OS = experiment: Multiplex assay against U2OS; format: toxicity, cell-based; conditions: human, number of replicates 2
In short: (§1)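 Values for tubulin, mitochondrial-mass and membrane-permeability phenotypes are per cents of cells with healthy nuclei. These cells were identified by CellPathfinder machine-learning gating of live cells that had been stained at seeding with Hoechst33342, BioTracker Green Microtubule Cytoskeleton Dye, MitoTracker Red and Annexin V Alexa Fluor 680 and imaged on a CQ1 microscope at 37°C and 5% CO2 after compound addition. The gating first set Hoechst high-intensity objects apart from normal cells, then split normal cells into healthy, pyknosed or fragmented nuclei, and pyknosed cells into mitotic or apoptotic.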

Fibroblast = experiment: Multiplex assay against human fibroblast; format: toxicity, cell-based; conditions: number of replicates 2; in short: as §1
[1] = 12 h, 1 µM, compound concentration 1 uM
[2] = 12 h, 10 µM, compound concentration 10 uM
[3] = 24 h, 1 µM, compound concentration 1 uM
[4] = 24 h, 10 µM, compound concentration 10 uM
[5] = 48 h, 1 µM, compound concentration 1 uM
[6] = 48 h, 10 µM, compound concentration 10 uM

Structure (SMILES): CCCN(CCc1cccs1)[C@H]1CCc2c(O)cccc2C1 [ROTIGOTINE]
- Population Apoptotic (%) (U2OS; [1]): 46% and 66%
- Population Fragmented Nuclei (%) (U2OS; [1]): 6% and 13%
- Population Healthy Nuclei (%) (U2OS; [1]): 84% and 76%
- Population Hoechst High Intensity Objects (%) (U2OS; [1]): 0%
- Population Mitochondria Different-Phenotype (%) (U2OS; [1]): 0%
- Population Mitotic Cells (%) (U2OS; [1]): 53% and 33%
- Population Normal (%) (U2OS; [1]): 100%
- Population Pyknosed Nuclei (%) (U2OS; [1]): 9% and 10%
- Population Tubulin-Different-Phenotype (%) (U2OS; [1]): 86% and 34%
- Total Cell Count (U2OS; [1]): 30
- Population Apoptotic (%) (U2OS; [2]): 62% and 50%
- Population Healthy Nuclei (%) (U2OS; [2]): 84% and 60%
- Population Hoechst High Intensity Objects (%) (U2OS; [2]): 0%
- Population Membrane Permeable-Phenotype (%) (U2OS; [2]): 4% and 13%
- Population Mitochondria Different-Phenotype (%) (U2OS; [2]): 1% and 0%
- Population Mitotic Cells (%) (U2OS; [2]): 37% and 50%
- Population Normal (%) (U2OS; [2]): 100%
- Population Pyknosed Nuclei (%) (U2OS; [2]): 11% and 15%
- Population Apoptotic (%) (U2OS; [3]): 57% and 80%
- Population Fragmented Nuclei (%) (U2OS; [3]): 1% and 6%
- Population Healthy Nuclei (%) (U2OS; [3]): 89% and 82%
- Population Hoechst High Intensity Objects (%) (U2OS; [3]): 0%
- Population Membrane Permeable-Phenotype (%) (U2OS; [3]): 2%
- Population Mitochondria Different-Phenotype (%) (U2OS; [3]): 0%
- Population Mitotic Cells (%) (U2OS; [3]): 42% and 20%
- Population Normal (%) (U2OS; [3]): 100%
- Population Pyknosed Nuclei (%) (U2OS; [3]): 8% and 10%
- Population Tubulin-Different-Phenotype (%) (U2OS; [3]): 88% and 39%
- Population Apoptotic (%) (U2OS; [4]): 48% and 66%
- Population Healthy Nuclei (%) (U2OS; [4]): 83% and 75%
- Population Hoechst High Intensity Objects (%) (U2OS; [4]): 0%
- Population Membrane Permeable-Phenotype (%) (U2OS; [4]): 0% and 9%
- Population Mitochondria Different-Phenotype (%) (U2OS; [4]): 1% and 2%
- Population Mitotic Cells (%) (U2OS; [4]): 51% and 33%
- Population Normal (%) (U2OS; [4]): 100%
- Population Pyknosed Nuclei (%) (U2OS; [4]): 13% and 10%
- Population Tubulin-Different-Phenotype (%) (U2OS; [4]): 62% and 46%
- Population Apoptotic (%) (U2OS; [5]): 35% and 83%
- Population Healthy Nuclei (%) (U2OS; [5]): 90% and 76%
- Population Hoechst High Intensity Objects (%) (U2OS; [5]): 0% and 1%
- Population Membrane Permeable-Phenotype (%) (U2OS; [5]): 1% and 6%
- Population Mitochondria Different-Phenotype (%) (U2OS; [5]): 0% and 4%
- Population Normal (%) (U2OS; [5]): 99% and 98%
- Population Pyknosed Nuclei (%) (U2OS; [5]): 6% and 9%
- Population Tubulin-Different-Phenotype (%) (U2OS; [5]): 93% and 35%
- Population Apoptotic (%) (U2OS; [6]): 66% and 57%
- Population Fragmented Nuclei (%) (U2OS; [6]): 8% and 2%
- Population Healthy Nuclei (%) (U2OS; [6]): 75% and 90%
- Population Hoechst High Intensity Objects (%) (U2OS; [6]): 0%
- Population Membrane Permeable-Phenotype (%) (U2OS; [6]): 6% and 1%
- Population Mitochondria Different-Phenotype (%) (U2OS; [6]): 3% and 0%
- Population Mitotic Cells (%) (U2OS; [6]): 33% and 42%
- Population Normal (%) (U2OS; [6]): 100% and 99%
- Population Pyknosed Nuclei (%) (U2OS; [6]): 15% and 6%
- Population Tubulin-Different-Phenotype (%) (U2OS; [6]): 62% and 78%
- Population Apoptotic (%) (Fibroblast; [1]): 73% and 35%
- Population Fragmented Nuclei (%) (Fibroblast; [1]): 9% and 11%
- Population Healthy Nuclei (%) (Fibroblast; [1]): 76% and 71%
- Population Hoechst High Intensity Objects (%) (Fibroblast; [1]): 0%
- Population Membrane Permeable-Phenotype (%) (Fibroblast; [1]): 6% and 3%
- Population Mitochondria Different-Phenotype (%) (Fibroblast; [1]): 2% and 0%
- Population Mitotic Cells (%) (Fibroblast; [1]): 26% and 64%
- Population Normal (%) (Fibroblast; [1]): 100% and 99%
- Population Pyknosed Nuclei (%) (Fibroblast; [1]): 14% and 16%
- Population Tubulin-Different-Phenotype (%) (Fibroblast; [1]): 15% and 10%
- Population Fragmented Nuclei (%) (Fibroblast; [2]): 17% and 18%
- Population Healthy Nuclei (%) (Fibroblast; [2]): 78% and 73%
- Population Hoechst High Intensity Objects (%) (Fibroblast; [2]): 0%
- Population Membrane Permeable-Phenotype (%) (Fibroblast; [2]): 0% and 1%
- Population Mitochondria Different-Phenotype (%) (Fibroblast; [2]): 0% and 1%
- Population Mitotic Cells (%) (Fibroblast; [2]): 50% and 86%
- Population Normal (%) (Fibroblast; [2]): 100%
- Population Pyknosed Nuclei (%) (Fibroblast; [2]): 4% and 7%
- Population Tubulin-Different-Phenotype (%) (Fibroblast; [2]): 13% and 14%
- Population Apoptotic (%) (Fibroblast; [3]): 52% and 46%
- Population Fragmented Nuclei (%) (Fibroblast; [3]): 9% and 12%
- Population Healthy Nuclei (%) (Fibroblast; [3]): 81% and 75%
- Population Hoechst High Intensity Objects (%) (Fibroblast; [3]): 0%
- Population Membrane Permeable-Phenotype (%) (Fibroblast; [3]): 4%
- Population Mitochondria Different-Phenotype (%) (Fibroblast; [3]): 0% and 1%
- Population Mitotic Cells (%) (Fibroblast; [3]): 47% and 53%
- Population Normal (%) (Fibroblast; [3]): 100% and 99%
- Population Pyknosed Nuclei (%) (Fibroblast; [3]): 9% and 12%
- Population Tubulin-Different-Phenotype (%) (Fibroblast; [3]): 7% and 6%
- Population Fragmented Nuclei (%) (Fibroblast; [4]): 24% and 14%
- Population Healthy Nuclei (%) (Fibroblast; [4]): 71% and 80%
- Population Hoechst High Intensity Objects (%) (Fibroblast; [4]): 0%
- Population Membrane Permeable-Phenotype (%) (Fibroblast; [4]): 1% and 0%

Source: ChEMBL document CHEMBL5303300, “EUbOPEN Chemogenomics Library - Multiplex” (2023)
